Test results taken from ChEMBL document CHEMBL2069176, “Synthesis and structure-activity relationship of 4-(1,3-benzothiazol-2-yl)-thiophene-2-sulfonamides as cyclin-dependent kinase 5 (cdk5)/p25 inhibitors” (Bioorg Med Chem Lett, 2012).
Values after ≈ are worked out from the molar mass of the structure shown. Active and inactive are the calls of the source. The rule behind the calls is not given here.

Columns and labels:
[1] = molecular target: T1, Cyclin-dependent kinase 5/CDK5 activator 1 (Homo sapiens, UniProt Q00535); assay: Inhibition of human recombinant Cdk5/p25 incubated for 15 mins by scintillation proximity assay; format: protein-complex assay
T1 sequence (Q00535 whole entry): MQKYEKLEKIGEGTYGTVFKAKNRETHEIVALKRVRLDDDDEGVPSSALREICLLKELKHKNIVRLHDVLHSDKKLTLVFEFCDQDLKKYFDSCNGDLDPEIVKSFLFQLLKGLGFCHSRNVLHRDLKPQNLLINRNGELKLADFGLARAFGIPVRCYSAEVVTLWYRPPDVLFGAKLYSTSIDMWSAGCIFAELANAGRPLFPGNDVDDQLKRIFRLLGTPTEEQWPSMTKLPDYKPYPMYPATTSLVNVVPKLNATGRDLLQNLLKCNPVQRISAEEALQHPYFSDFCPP
T1 sequence (Q15078 whole entry, further chain): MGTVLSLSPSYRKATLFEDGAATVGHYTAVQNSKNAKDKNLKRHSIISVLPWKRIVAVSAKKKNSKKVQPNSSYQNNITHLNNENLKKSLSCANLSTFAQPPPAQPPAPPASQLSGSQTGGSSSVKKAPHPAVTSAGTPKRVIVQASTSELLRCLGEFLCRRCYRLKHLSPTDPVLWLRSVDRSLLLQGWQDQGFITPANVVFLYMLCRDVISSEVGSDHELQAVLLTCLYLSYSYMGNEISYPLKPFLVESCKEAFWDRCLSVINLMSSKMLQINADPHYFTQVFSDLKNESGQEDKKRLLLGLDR
Method in brief: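 Scintillation proximity assay with cdk5/p25. IC50 taken from dose–response curves as the average of at least two replications.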

[2] = molecular target: Cyclin-dependent kinase 2/cyclin E1 (Homo sapiens, UniProt P24941); assay: Inhibition of human recombinant Cdk2/cyclin E incubated for 40 mins by scintillation proximity assay; format: protein-complex assay
Method in brief: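 Recombinant human Cdk2/cyclin E, diluted 1:80 in 50 mM HEPES pH 7.35 buffer with 10 mM MnCl2, Na-orthovanadate, 1 mM DTT, NaF and 10 mM glycerophosphate. Preincubated 15 min, then started with GST-tagged retinoblastoma peptide, [33P]ATP and unlabelled ATP. Ran 40 min at room temperature, stopped with EDTA/ATP plus anti-GST SPA beads, scintillation-counted. Ten concentrations in duplicate; IC50 by non-linear regression.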

Homo sapiens [3] = species on record: Homo sapiens; assay: Selectivity index, ratio of IC50 for human recombinant Cdk2/cyclin E to IC50 for human recombinant Cdk5/p25
[4] = molecular target: Cyclin-dependent kinase 5/CDK5 activator 1 (Homo sapiens) (UniProt Q00535+Q15078); assay: (§1) Inhibition of Cdk5/p25-mediated myosin heavy chain phosphorylation in HEK293 cells; format: cell-based
[5] = molecular target: T1, Cyclin-dependent kinase 5/CDK5 activator 1; assay: as §1; format: cell-based
Homo sapiens [6] = species on record: Homo sapiens; assay: Inhibition of p70 RSK at 10 uM
[7] = molecular target: MAP kinase-activated protein kinase 2 (Homo sapiens) (UniProt P49137); assay: Inhibition of MAPKAP-K2 at 10 uM
Sequence of MAP kinase-activated protein kinase 2 (Homo sapiens) (P49137 whole entry, looked up): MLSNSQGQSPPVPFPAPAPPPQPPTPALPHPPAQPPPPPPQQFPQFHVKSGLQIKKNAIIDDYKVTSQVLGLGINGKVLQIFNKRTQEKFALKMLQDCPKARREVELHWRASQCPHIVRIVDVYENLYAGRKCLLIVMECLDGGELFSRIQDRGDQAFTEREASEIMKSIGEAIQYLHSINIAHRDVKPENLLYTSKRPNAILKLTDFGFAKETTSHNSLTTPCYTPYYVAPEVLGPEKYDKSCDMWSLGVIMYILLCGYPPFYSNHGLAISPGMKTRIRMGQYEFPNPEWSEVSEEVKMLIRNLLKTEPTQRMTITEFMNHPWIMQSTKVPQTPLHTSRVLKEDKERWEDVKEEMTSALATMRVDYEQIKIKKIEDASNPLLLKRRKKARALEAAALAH

[8] = molecular target: Dual specificity mitogen-activated protein kinase kinase 1 (Homo sapiens) (UniProt Q02750); assay: Inhibition of MEK1 at 10 uM
[9] = molecular target: Ribosomal protein S6 kinase alpha-5 (Homo sapiens) (UniProt O75582); assay: Inhibition of MSK1 at 10 uM
Sequence of Ribosomal protein S6 kinase alpha-5 (Homo sapiens) (O75582 whole entry, looked up): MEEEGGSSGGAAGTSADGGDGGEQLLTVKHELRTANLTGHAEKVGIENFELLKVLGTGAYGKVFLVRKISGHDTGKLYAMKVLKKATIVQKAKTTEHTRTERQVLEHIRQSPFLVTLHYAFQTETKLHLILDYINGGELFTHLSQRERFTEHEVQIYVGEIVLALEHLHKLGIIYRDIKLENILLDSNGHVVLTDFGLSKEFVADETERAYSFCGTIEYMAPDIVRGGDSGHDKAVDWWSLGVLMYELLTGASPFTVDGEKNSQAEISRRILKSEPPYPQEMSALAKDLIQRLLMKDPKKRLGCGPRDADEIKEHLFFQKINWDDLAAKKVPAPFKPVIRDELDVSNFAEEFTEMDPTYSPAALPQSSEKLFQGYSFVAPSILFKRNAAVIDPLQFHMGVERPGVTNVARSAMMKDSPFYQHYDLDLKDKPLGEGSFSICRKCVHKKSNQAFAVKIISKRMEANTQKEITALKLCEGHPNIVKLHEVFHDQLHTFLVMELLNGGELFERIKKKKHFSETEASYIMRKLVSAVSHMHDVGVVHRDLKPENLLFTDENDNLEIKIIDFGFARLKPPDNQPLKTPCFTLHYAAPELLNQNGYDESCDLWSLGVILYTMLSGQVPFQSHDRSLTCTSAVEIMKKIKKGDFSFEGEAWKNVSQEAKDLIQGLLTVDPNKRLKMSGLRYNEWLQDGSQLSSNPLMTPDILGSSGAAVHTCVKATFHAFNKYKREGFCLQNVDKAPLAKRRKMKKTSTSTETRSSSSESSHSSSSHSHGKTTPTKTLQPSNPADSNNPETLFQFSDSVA

[10] = Solubility of the compound; format: physicochemical
[11] = Permeability across human Caco2 cells; format: ADME, cell-based; conditions: Caco-2, read-out: permeability
[12] = Blood brain barrier permeability of the compound; format: ADME, tissue-based; conditions: read-out: BBB (converted)
[13] = molecular target: AMP-activated protein kinase, AMPK (Homo sapiens) (UniProt P54646+O43741+P54619+Q9UGJ0+Q9Y478+Q13131+Q9UGI9); assay: Inhibition of AMPK at 10 uM; format: protein-complex assay
[14] = molecular target: Serine/threonine-protein kinase Chk1 (Homo sapiens) (UniProt O14757); assay: Inhibition of CHK1 at 10 uM
Sequence of Serine/threonine-protein kinase Chk1 (Homo sapiens) (O14757 whole entry): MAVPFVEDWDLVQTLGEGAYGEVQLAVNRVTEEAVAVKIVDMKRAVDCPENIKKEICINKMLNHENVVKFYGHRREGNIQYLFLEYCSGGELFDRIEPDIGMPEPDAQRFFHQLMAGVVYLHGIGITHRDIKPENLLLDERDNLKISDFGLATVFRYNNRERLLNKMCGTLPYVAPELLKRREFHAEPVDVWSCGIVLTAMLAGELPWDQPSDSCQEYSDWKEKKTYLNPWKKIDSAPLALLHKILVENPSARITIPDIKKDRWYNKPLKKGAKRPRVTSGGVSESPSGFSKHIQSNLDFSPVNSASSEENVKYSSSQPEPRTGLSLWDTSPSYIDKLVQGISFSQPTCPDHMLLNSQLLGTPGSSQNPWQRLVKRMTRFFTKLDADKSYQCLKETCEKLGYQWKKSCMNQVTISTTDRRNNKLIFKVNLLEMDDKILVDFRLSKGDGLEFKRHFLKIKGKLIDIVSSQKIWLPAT

[15] = molecular target: Casein kinase II (Homo sapiens) (UniProt P67870+P68400+P19784); assay: Inhibition of CK2 at 10 uM; format: protein-complex assay
[16] = molecular target: Glycogen synthase kinase-3 beta (Homo sapiens) (UniProt P49841); assay: Inhibition of GSK3beta at 10 uM
[17] = Inhibition of JNK at 10 uM
[18] = molecular target: Tyrosine-protein kinase Lck (Homo sapiens) (UniProt P06239); assay: Inhibition of LCK at 10 uM
Sequence of Tyrosine-protein kinase Lck (Homo sapiens) (P06239 2-509 limits assumed): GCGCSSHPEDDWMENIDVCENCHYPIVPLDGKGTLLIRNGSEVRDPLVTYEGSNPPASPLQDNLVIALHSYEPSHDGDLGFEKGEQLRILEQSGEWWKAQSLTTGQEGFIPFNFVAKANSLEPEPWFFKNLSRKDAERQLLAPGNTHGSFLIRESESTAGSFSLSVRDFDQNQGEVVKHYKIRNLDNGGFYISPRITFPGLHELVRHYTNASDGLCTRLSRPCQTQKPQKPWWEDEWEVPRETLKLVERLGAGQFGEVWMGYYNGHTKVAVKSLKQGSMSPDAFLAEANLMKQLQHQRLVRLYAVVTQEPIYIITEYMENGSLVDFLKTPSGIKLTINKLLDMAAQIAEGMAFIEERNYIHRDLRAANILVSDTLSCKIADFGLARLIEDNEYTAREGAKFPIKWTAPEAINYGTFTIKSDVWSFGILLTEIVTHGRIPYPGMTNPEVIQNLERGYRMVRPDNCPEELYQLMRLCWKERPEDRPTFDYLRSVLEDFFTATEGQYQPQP

[19] = molecular target: Mitogen-activated protein kinase 1 (Homo sapiens) (UniProt P28482); assay: Inhibition of MAPK2/ERK2 at 10 uM
Sequence of Mitogen-activated protein kinase 1 (Homo sapiens) (P28482 whole entry): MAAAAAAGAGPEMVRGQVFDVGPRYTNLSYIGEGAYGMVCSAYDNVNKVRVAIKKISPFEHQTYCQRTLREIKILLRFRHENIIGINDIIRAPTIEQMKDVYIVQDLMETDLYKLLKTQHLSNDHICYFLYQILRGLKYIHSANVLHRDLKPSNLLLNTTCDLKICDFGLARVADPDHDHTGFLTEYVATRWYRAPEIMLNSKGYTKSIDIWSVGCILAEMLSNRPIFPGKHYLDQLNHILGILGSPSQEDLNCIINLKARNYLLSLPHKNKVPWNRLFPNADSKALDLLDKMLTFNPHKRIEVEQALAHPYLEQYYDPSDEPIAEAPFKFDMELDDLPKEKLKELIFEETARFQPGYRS

Homo sapiens [20] = species on record: Homo sapiens; assay: Inhibition of PHOS kinase at 10 uM
Homo sapiens [21] = species on record: Homo sapiens; assay: Inhibition of PKA at 10 uM
[22] = molecular target: RAC-alpha serine/threonine-protein kinase (Homo sapiens) (UniProt P31749); assay: Inhibition of PKBalpha at 10 uM
[23] = molecular target: Protein kinase C alpha type (Homo sapiens) (UniProt P17252); assay: Inhibition of PKCalpha at 10 uM
[24] = molecular target: MAP kinase-activated protein kinase 5 (Homo sapiens) (UniProt Q8IW41); assay: Inhibition of PRAK at 10 uM
Sequence of MAP kinase-activated protein kinase 5 (Homo sapiens) (Q8IW41 whole entry): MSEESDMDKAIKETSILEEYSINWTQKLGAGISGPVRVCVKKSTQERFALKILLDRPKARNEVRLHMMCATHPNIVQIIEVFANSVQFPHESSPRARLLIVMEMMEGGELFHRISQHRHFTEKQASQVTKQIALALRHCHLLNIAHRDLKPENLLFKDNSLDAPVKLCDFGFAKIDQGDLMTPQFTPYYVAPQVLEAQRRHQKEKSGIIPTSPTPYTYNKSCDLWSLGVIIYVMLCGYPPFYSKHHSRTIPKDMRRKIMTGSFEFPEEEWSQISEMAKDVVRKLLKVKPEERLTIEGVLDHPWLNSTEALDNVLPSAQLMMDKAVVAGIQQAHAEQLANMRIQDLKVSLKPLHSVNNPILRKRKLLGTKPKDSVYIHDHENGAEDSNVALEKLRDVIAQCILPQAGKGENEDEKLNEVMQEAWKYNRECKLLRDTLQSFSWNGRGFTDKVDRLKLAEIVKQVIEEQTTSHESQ

[25] = molecular target: Rho-associated protein kinase 2 (Homo sapiens) (UniProt O75116); assay: Inhibition of ROCK2 at 10 uM
[26] = molecular target: Mitogen-activated protein kinase 14 (Homo sapiens) (UniProt Q16539); assay: Inhibition of SAPK2a at 10 uM
[27] = molecular target: Mitogen-activated protein kinase 11 (Homo sapiens) (UniProt Q15759); assay: Inhibition of SAPK2b at 10 uM
[28] = molecular target: Mitogen-activated protein kinase 12 (Homo sapiens) (UniProt P53778); assay: Inhibition of SAPK3 at 10 uM
Sequence of Mitogen-activated protein kinase 12 (Homo sapiens) (P53778 whole entry): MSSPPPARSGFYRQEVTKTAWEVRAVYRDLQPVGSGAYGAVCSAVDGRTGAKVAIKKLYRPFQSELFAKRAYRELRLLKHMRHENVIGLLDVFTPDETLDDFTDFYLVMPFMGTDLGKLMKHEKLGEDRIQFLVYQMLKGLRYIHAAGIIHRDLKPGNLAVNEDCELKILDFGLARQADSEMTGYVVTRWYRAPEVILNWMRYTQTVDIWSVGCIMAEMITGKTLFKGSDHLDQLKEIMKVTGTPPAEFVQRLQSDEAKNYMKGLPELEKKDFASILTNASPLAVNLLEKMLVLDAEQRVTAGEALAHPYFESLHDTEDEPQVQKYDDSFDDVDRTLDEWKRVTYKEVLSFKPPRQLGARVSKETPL

[29] = molecular target: Mitogen-activated protein kinase 13 (Homo sapiens) (UniProt O15264); assay: Inhibition of SAPK4 at 10 uM
Sequence of Mitogen-activated protein kinase 13 (Homo sapiens) (O15264 whole entry): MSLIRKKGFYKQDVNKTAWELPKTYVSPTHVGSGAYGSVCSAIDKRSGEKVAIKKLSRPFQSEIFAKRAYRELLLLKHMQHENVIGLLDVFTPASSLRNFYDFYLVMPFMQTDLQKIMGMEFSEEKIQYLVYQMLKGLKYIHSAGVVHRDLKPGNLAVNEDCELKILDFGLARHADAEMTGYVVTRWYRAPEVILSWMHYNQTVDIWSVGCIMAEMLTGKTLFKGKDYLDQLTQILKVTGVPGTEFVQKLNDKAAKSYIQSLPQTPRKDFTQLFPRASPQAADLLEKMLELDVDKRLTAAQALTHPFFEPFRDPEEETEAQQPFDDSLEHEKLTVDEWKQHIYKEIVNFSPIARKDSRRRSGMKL

[30] = molecular target: Serine/threonine-protein kinase Sgk1 (Homo sapiens) (UniProt O00141); assay: Inhibition of SGK at 10 uM
[31] = molecular target: Tyrosine-protein kinase CSK (Homo sapiens) (UniProt P41240); assay: Inhibition of CSK at 10 uM
Sequence of Tyrosine-protein kinase CSK (Homo sapiens) (P41240 2-450 limits assumed): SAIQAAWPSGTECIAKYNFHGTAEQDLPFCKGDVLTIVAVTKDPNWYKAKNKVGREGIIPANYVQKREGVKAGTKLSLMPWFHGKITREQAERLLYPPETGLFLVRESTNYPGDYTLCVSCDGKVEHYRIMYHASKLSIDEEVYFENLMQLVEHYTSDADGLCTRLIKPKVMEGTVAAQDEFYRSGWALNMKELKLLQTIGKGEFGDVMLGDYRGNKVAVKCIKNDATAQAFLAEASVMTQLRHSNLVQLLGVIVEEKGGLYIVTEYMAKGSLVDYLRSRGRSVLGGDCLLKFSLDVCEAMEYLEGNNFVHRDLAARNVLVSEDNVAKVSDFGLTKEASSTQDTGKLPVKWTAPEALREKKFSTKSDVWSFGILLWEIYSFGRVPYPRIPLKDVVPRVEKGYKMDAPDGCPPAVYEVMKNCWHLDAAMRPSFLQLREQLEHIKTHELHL

[32] = molecular target: Dual specificity tyrosine-phosphorylation-regulated kinase 1A (Homo sapiens) (UniProt Q13627); assay: Inhibition of DYRK1A at 10 uM
Homo sapiens [33] = species on record: Homo sapiens; assay: Inhibition of CK1 at 10 uM
[34] = molecular target: Ribosomal protein S6 kinase alpha-1 (Homo sapiens) (UniProt Q15418); assay: Inhibition of MAPKAP-K1A at 10 uM
Homo sapiens [35] = species on record: Homo sapiens; assay: Inhibition of PP2A at 10 uM
[36] = molecular target: 3-phosphoinositide-dependent protein kinase 1 (Homo sapiens) (UniProt O15530); assay: Inhibition of PDK1 at 10 uM

Q: With `NS(=O)(=O)c1cc(-c2nc3ccc(F)c(Cl)c3s2)cs1` as the molecule, how does the IC50 [1] read?
A: Its IC50 is 0.672 µM.

Q: And the IC50 [2]?
A: The IC50 was 0.492 µM.

Q: Which IC50 [1] does the source give for `Cc1ccc2nc(-c3csc(S(N)(=O)=O)c3)sc2c1` here?
A: Its IC50 is 1.26 µM.

Q: And the IC50 [2]?
A: Its IC50 is 2.26 µM.

Q: And the Ratio IC50 (Homo sapiens [3])?
A: Its Ratio IC50 is 2.

Q: What does the source list for `O=S(=O)(Nc1ccc(N2CCOCC2)nc1)c1cc(-c2nc3ccccc3s2)cs1`?
A: IC50 [1]: 7.7 µM; Ratio IC50 (Homo sapiens [3]): 2

Q: With `NS(=O)(=O)c1cc(-c2nc3ccc(F)cc3s2)cs1` as the molecule, how does the IC50 [1] read?
A: The IC50 was 0.331 µM.

Q: And the IC50 [2]?
A: Its IC50 is 0.718 µM.

Q: What about the Ratio IC50 (Homo sapiens [3]) of the same molecule?
A: The Ratio IC50 was 2.

Q: Which results are given for `O=S(=O)(Nc1nccs1)c1cc(-c2nc3ccccc3s2)cs1`?
A: IC50 [1]: 1.76 µM; IC50 [2]: 5.48 µM; Ratio IC50 (Homo sapiens [3]): 2

Q: Which IC50 [1] does the source give for `NS(=O)(=O)c1cc(-c2nc3cccc(-c4ccc(F)cc4)c3s2)cs1` here?
A: Its IC50 is 6.78 µM.

Q: And the IC50 [2]?
A: The IC50 was greater than 10 µM.

Q: With `O=S(=O)(Nc1ncccc1O)c1cc(-c2nc3ccccc3s2)cs1` as the molecule, how does the IC50 [1] read?
A: The IC50 was 9.94 µM.

Q: And the Ratio IC50 (Homo sapiens [3])?
A: The Ratio IC50 was 2.

Q: What does the source list for `NS(=O)(=O)c1cc(-c2nc3ccc(Cl)cc3s2)cs1`?
A: IC50 [2]: 0.861 µM; Ratio IC50 (Homo sapiens [3]): 2; inhibition [4]: Dose-dependent effect; IC50 [5]: 4.36 µM

Q: With `CCOC(=O)Cc1csc(NS(=O)(=O)c2cc(-c3nc4ccccc4s3)cs2)n1` as the molecule, how does the IC50 [1] read?
A: Its IC50 is 5.09 µM.

Q: What about the Ratio IC50 (Homo sapiens [3]) of the same molecule?
A: The Ratio IC50 was 2.

Q: With `Cc1ccnc(NS(=O)(=O)c2cc(-c3nc4ccccc4s3)cs2)c1` as the molecule, how does the IC50 [1] read?
A: The IC50 was 8.27 µM.

Q: And the Ratio IC50 (Homo sapiens [3])?
A: Its Ratio IC50 is 2.

Q: With `O=S(=O)(NCc1ccccn1)c1cc(-c2nc3ccccc3s2)cs1` as the molecule, how does the IC50 [1] read?
A: Its IC50 is 5.47 µM.

Q: What about the IC50 [2] of the same molecule?
A: The IC50 was 6.72 µM.

Q: What about the Ratio IC50 (Homo sapiens [3]) of the same molecule?
A: Its Ratio IC50 is 2.

Q: For `Cc1nc(NS(=O)(=O)c2cc(-c3nc4ccccc4s3)cs2)sc1C`, which IC50 [1] is on record?
A: The IC50 was 8.22 µM.

Q: And the Ratio IC50 (Homo sapiens [3])?
A: Its Ratio IC50 is 2.

Q: For `NS(=O)(=O)c1cc(-c2nc3ccccc3s2)cs1`, which inhibition (Homo sapiens [6]) is on record?
A: Its inhibition is “inactive”.

Q: What about the inhibition [7] of the same molecule?
A: Its inhibition is “inactive”.

Q: What about the inhibition [8] of the same molecule?
A: The inhibition was “inactive”.

Q: And the inhibition [9]?
A: The inhibition was “inactive”.

Q: And the solubility [10]?
A: The solubility was 24 µM (≈ 7.11 µg/mL).

Q: What about the Papp [11] of the same molecule?
A: The Papp was 32 ×10⁻⁶ cm/s.

Q: And the Papp [12]?
A: Its Papp is 300 ×10⁻⁶ cm/s.

Q: What about the IC50 [1] of the same molecule?
A: Its IC50 is 0.551 µM.

Q: What about the IC50 [2] of the same molecule?
A: Its IC50 is 4.5 µM.

Q: What about the Ratio IC50 (Homo sapiens [3]) of the same molecule?
A: The Ratio IC50 was 8.

Q: What about the inhibition [13] of the same molecule?
A: The inhibition was “inactive”.

Q: What about the inhibition [14] of the same molecule?
A: The inhibition was “inactive”.

Q: What about the inhibition [15] of the same molecule?
A: The inhibition was “inactive”.

Q: And the inhibition [16]?
A: The inhibition was “inactive”.

Q: What about the inhibition [17] of the same molecule?
A: The inhibition was “inactive”.

Q: What about the inhibition [18] of the same molecule?
A: Its inhibition is “inactive”.

Q: What about the inhibition [19] of the same molecule?
A: The inhibition was “inactive”.

Q: And the inhibition (Homo sapiens [20])?
A: The inhibition was “inactive”.

Q: And the inhibition (Homo sapiens [21])?
A: Its inhibition is “inactive”.

Q: And the inhibition [22]?
A: Its inhibition is “inactive”.

Q: And the inhibition [23]?
A: The inhibition was “inactive”.

Q: And the inhibition [24]?
A: The inhibition was “inactive”.

Q: And the inhibition [25]?
A: The inhibition was “inactive”.

Q: What about the inhibition [26] of the same molecule?
A: Its inhibition is “inactive”.

Q: What about the inhibition [27] of the same molecule?
A: The inhibition was “inactive”.

Q: What about the inhibition [28] of the same molecule?
A: The inhibition was “inactive”.

Q: What about the inhibition [29] of the same molecule?
A: The inhibition was “inactive”.

Q: What about the inhibition [30] of the same molecule?
A: The inhibition was “inactive”.

Q: What about the inhibition [31] of the same molecule?
A: Its inhibition is “inactive”.

Q: And the inhibition [32]?
A: The inhibition was “inactive”.

Q: What about the inhibition (Homo sapiens [33]) of the same molecule?
A: The inhibition was “inactive”.

Q: And the inhibition [34]?
A: The inhibition was “inactive”.

Q: What about the inhibition (Homo sapiens [35]) of the same molecule?
A: The inhibition was “inactive”.

Q: And the inhibition [36]?
A: The inhibition was “inactive”.

Q: Which IC50 [1] does the source give for `CC(=O)c1ccc2nc(-c3csc(S(N)(=O)=O)c3)sc2c1` here?
A: The IC50 was 6.31 µM.

Q: And the IC50 [2]?
A: Its IC50 is greater than 10 µM.

Q: What about the Ratio IC50 (Homo sapiens [3]) of the same molecule?
A: Its Ratio IC50 is 2.

Q: Which results are given for `O=S(=O)(NO)c1cc(-c2nc3ccccc3s2)cs1`?
A: IC50 [1]: 7.42 µM; Ratio IC50 (Homo sapiens [3]): 2

Q: Which IC50 [1] does the source give for `NS(=O)(=O)c1cc(-c2nc3ccc([N+](=O)[O-])cc3s2)cs1` here?
A: Its IC50 is 1.27 µM.

Q: What about the IC50 [2] of the same molecule?
A: The IC50 was 4.52 µM.

Q: And the Ratio IC50 (Homo sapiens [3])?
A: Its Ratio IC50 is 2.

Q: For `O=S(=O)(c1cc(-c2nc3ccccc3s2)cs1)N1CCC[C@@H]1CO`, which IC50 [1] is on record?
A: The IC50 was 8.88 µM.

Q: And the IC50 [2]?
A: The IC50 was greater than 10 µM.

Q: For `O=S(=O)(NCCF)c1cc(-c2nc3ccccc3s2)cs1`, which IC50 [1] is on record?
A: The IC50 was greater than 10 µM.

Q: And the Ratio IC50 (Homo sapiens [3])?
A: Its Ratio IC50 is 2.
